According to ChEMBL document CHEMBL4680084, “New β-Lactam Derivatives Modulate Cell Adhesion and Signaling Mediated by RGD-Binding and Leukocyte Integrins” (J Med Chem, 2016):
pEC50, pIC50: −log10 of the molar value. Calls of active or inactive are those of the source. The calls are words filed in the database; no cut-off is given here.

Key:
[1] = biological target: T1, Integrin alpha-IIb/beta-3 (Homo sapiens, UniProt P05106+P08514); test: Inhibition of fibrinogen binding to alpha2bbeta3 isolated from human HEL cells incubated for 1 hr by […] competitive solid-phase binding assay
Integrin alpha-5/beta-1 = Integrin alpha-5/beta-1 (Homo sapiens, UniProt P05556+P08648); test: Inhibition of fibronectin binding to alpha5beta1 isolated from human K562 cells incubated for 1 hr by […] competitive solid-phase binding assay; assay type: tissue-based
Method in brief: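 Plates coated overnight at 4 °C in carbonate buffer pH 9.6 with fibronectin 0.5 µg/mL (αvβ3, αvβ6, α5β1), fibrinogen 10 µg/mL (αIIbβ3, αvβ5) or ICAM-1 (αLβ2). Blocked 1 h in buffer containing Ca/Mg/Mn 1 mM each and 1% BSA. Purified integrin (3–10 µg/mL) incubated with compound (10⁻⁴–10⁻¹⁰ M) 1 h at room temperature. Bound integrin detected with primary antibody then AlexaFluor488 secondary, Ex485/Em535. Duplicate, at least three repeats.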

SK-MEL-24 = test: Toxicity in human SK-MEL-24 cells assessed as induction of cell necrosis and/or apoptosis incubated for 3 hrs by annexin V-PE and 7-AAD staining based by flow cytometry; conditions: sk-mel-24, 3 h
Method in brief: (§1)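 After 3 h incubation, cells resuspended in complete medium and stained with annexin V-PE/7-AAD reagent for 20 min at room temperature in the dark. Flow cytometry sorted cells into viable, early apoptotic and late apoptotic/necrotic populations.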

MCF7 = test: Toxicity in human MCF7 cells assessed as induction of cell necrosis and/or apoptosis incubated for 3 hrs by annexin V-PE and 7-AAD staining based by flow cytometry; conditions: mcf7, 3 h; method in brief: as §1
HT-29 = test: Toxicity in human HT-29 cells assessed as induction of cell necrosis and/or apoptosis incubated for 3 hrs by annexin V-PE and 7-AAD staining based by flow cytometry; conditions: ht-29, 3 h; method in brief: as §1
K562 = test: Toxicity in human K562 cells assessed as induction of cell necrosis and/or apoptosis incubated for 3 hrs by annexin V-PE and 7-AAD staining based by flow cytometry; conditions: k562, 3 h; method in brief: as §1
HEL = test: Toxicity in human HEL cells assessed as induction of cell necrosis and/or apoptosis incubated for 3 hrs by annexin V-PE and 7-AAD staining based by flow cytometry; method in brief: as §1
Integrin alpha-V/beta-5 [2] = biological target: T2, Integrin alpha-V/beta-5 (Homo sapiens, UniProt P06756+P18084); test: Agonist activity at alphaVbeta5 in human MCF7 cells assessed as increase in cell adhesion to fibrinogen pre-incubated for 30 mins before fibrinogen and further incubated for 1 hr by nitrophenyl-N-acetyl-beta-D-glucosaminide substrate based chromogenic assay
Method in brief: (§2)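 Compound or methanol vehicle pre-incubated with cells for 30 min at room temperature. Cells then plated on wells coated overnight at 4 °C with fibronectin 10 µg/mL (SK-MEL-24, K562, HT-29) or fibrinogen 10 µg/mL (MCF7, HEL). Seeding was 50,000 cells/well, or 100000 for HEL. Adhesion ran 1 h at room temperature. Wells washed with 1% BSA/PBS. Adherent cells read by hexosaminidase substrate, absorbance 405 nm. Quadruplicate, at least three repeats.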

Integrin alpha-V/beta-6 [3] = biological target: T3, Integrin alpha-V/beta-6 (Homo sapiens, UniProt P06756+P18564); test: Agonist activity at alphaVbeta6 in human HT-29 cells assessed as increase in cell adhesion to fibronectin pre-incubated for 30 mins before fibronectin and further incubated for 1 hr by nitrophenyl-N-acetyl-beta-D-glucosaminide substrate based chromogenic assay; method in brief: as §2
Integrin alpha-4/beta-1 [4] = biological target: T4, Integrin alpha-4/beta-1 (Homo sapiens, UniProt P05556+P13612); test: Agonist activity at alpha4beta1 in human Jurkat E6.1 cells assessed as increase in cell adhesion to VCAM1 pre-incubated for 30 mins before VCAM1 and further incubated for 30 mins by […]; assay type: cell-based
Method in brief: (§3)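 Jurkat E6.1 cells labelled with CellTracker green CMFDA (12.5 µM, 30 min, 37 °C), washed, then pre-incubated 30 min at 37 °C with compound or methanol. Plated at 500,000/well on VCAM-1 (α4β1) or ICAM-1 (αLβ2) coated wells (5 µg/mL) for 30 min at 37 °C. Cells lysed in 0.5% Triton X-100; fluorescence read Ex485/Em535. Quadruplicate, at least three repeats.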

[5] = biological target: T1, Integrin alpha-IIb/beta-3; test: Agonist activity at alpha2bbeta3 in human HEL cells assessed as increase in cell adhesion to fibrinogen pre-incubated for 30 mins before fibrinogen and further incubated for 1 hr by nitrophenyl-N-acetyl-beta-D-glucosaminide substrate based chromogenic assay
Method in brief: as §2, with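 “BSA/PBS.” for “BSA/PBS. Adherent cells read by hexosaminidase substrate, absorbance 405 nm.”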

[6] = biological target: T1, Integrin alpha-IIb/beta-3; test: Antagonist activity at alpha2bbeta3 in human HEL cells assessed as reduction in cell adhesion to fibrinogen pre-incubated for 30 mins before fibrinogen and further incubated for 1 hr by nitrophenyl-N-acetyl-beta-D-glucosaminide substrate based chromogenic assay
Method in brief: as §2, with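 “BSA/PBS.” for “BSA/PBS. Adherent cells read by hexosaminidase substrate, absorbance 405 nm.”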

Integrin alpha-4/beta-1 [7] = biological target: T4, Integrin alpha-4/beta-1; test: Antagonist activity at alpha4beta1 in human Jurkat E6.1 cells assessed as reduction in cell adhesion to VCAM1 pre-incubated for 30 mins before VCAM1 and further incubated for 30 mins by […]; assay type: cell-based
[8] = biological target: Integrin alpha-L/beta-2 (LFA-1) (Homo sapiens, UniProt P05107+P20701); test: Antagonist activity at alphaLbeta2 in human Jurkat E6.1 cells assessed as reduction in cell adhesion to ICAM1 pre-incubated for 30 mins before ICAM1 and further incubated for 30 mins by […]; assay type: cell-based; method in brief: as §3
Integrin alpha-V/beta-3 [9] = biological target: T5, Integrin alpha-V/beta-3 (Homo sapiens, UniProt P05106+P06756); test: Inhibition of fibronectin binding to human recombinant alphaVbeta3 expressed in HEK293 cells incubated for 1 hr by […] competitive solid-phase binding assay; assay type: cell-based
Integrin alpha-V/beta-5 [10] = biological target: T2, Integrin alpha-V/beta-5; test: Inhibition of fibrinogen binding to alphaVbeta5 isolated form human mCf7 cells incubated for 1 hr by […] competitive solid-phase binding assay
Integrin alpha-V/beta-6 [11] = biological target: T3, Integrin alpha-V/beta-6; test: Inhibition of fibronectin binding to alphaVbeta6 isolated form human HT-29 cells incubated for 1 hr by […] competitive solid-phase binding assay; assay type: tissue-based
Integrin alpha-4/beta-1 [12] = biological target: T4, Integrin alpha-4/beta-1; test: Inhibition of fibronectin binding to […] isolated from human Jurkat E6.1 cells incubated for 1 hr by scintillation-proximity assay based competitive solid-phase binding assay; assay type: tissue-based
Integrin alpha-V/beta-3 [13] = biological target: T5, Integrin alpha-V/beta-3; test: Agonist activity at alphaVbeta3 in human SK-MEL-24 cells assessed as increase in cell adhesion to fibronectin at 2 to 10 ug/ml pre-incubated for 30 mins and further incubated for 1 hr by nitrophenyl-N-acetyl-beta-D-glucosaminide substrate based chromogenic assay; conditions: filed as agonist, dose 2-10 µg/ml, time 90.0 min
Integrin alpha-V/beta-3 [14] = biological target: T5, Integrin alpha-V/beta-3; test: (§4) Agonist activity at alphaVbeta3 in human SK-MEL-24 cells assessed as increase in cell adhesion to fibronectin at 10 ug/ml pre-incubated for 30 mins and further incubated for 1 hr in presence of in presence of integrin antagonist c(-RGDfV) by nitrophenyl-N-acetyl-beta-D-glucosaminide substrate based chromogenic assay; conditions: dose 10.0 µg/ml, time 90.0 min
Integrin alpha-V/beta-3 [15] = biological target: T5, Integrin alpha-V/beta-3; test: as §4, with “of neutralizing antibody against the alphaV” for “of in presence of”, “integrin subunit” for “integrin antagonist c(-RGDfV)”; conditions: dose 10.0 µg/ml, time 90.0 min

With `NCc1ccc(NC(=O)N2C(=O)CC2CC(=O)O)cc1.O=C(O)C(F)(F)F` (stereo unspecified) the pIC50 [1] was < 6.00, the pIC50 (Integrin alpha-5/beta-1) was 8.26 and the Activity (SK-MEL-24) was “Non-Toxic”. For the same compound, the Activity (MCF7) was “Non-Toxic”, the Activity (HT-29) was “Non-Toxic” and the Activity (K562) was “Non-Toxic”. For the same compound, the Activity (HEL) was “Non-Toxic”, the pEC50 (Integrin alpha-V/beta-5 [2]) was 8.29 and the pEC50 (Integrin alpha-V/beta-6 [3]) was 6.78. The pEC50 (Integrin alpha-4/beta-1 [4]) was < 5.30, the pEC50 [5] was < 5.30 and the pIC50 [6] was < 5.30. For the same compound, the pIC50 (Integrin alpha-4/beta-1 [7]) was < 5.30, the pIC50 [8] was 5.62 and the pIC50 (Integrin alpha-V/beta-3 [9]) was 8.25. For the same compound, the pIC50 (Integrin alpha-V/beta-5 [10]) was 8.42, the pIC50 (Integrin alpha-V/beta-6 [11]) was 7.09 and the pIC50 (Integrin alpha-4/beta-1 [12]) was < 6.00. For the same compound, the Activity (Integrin alpha-V/beta-3 [13]) was “Dose-dependent effect”, the Activity (Integrin alpha-V/beta-3 [14]) was “inactive” and the Activity (Integrin alpha-V/beta-3 [15]) was “inactive”.
